Converted amounts (≈) assume the structure as drawn.
Assays:
[1] = test system: Salmonella; experiment: Antimicrobial activity against Salmonella serogroup O8 by broth microdilution method; assay type: functional
Method in brief: (§1)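 Clinical isolates from Taiwan; tigecycline and tetracycline MICs by broth microdilution per CLSI guidelines, tested over 0.03 μg/ml to 128 μg/ml; a control strain was included.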

[2] = Antimicrobial activity against Salmonella serotype Choleraesuis by broth microdilution method; assay type: functional, Salmonella enterica subsp. enterica serovar Choleraesuis; settings: Salmonella enterica
Method in brief: (§2)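 Tigecycline MICs for clinical isolates (Taiwan) were determined by broth microdilution over 0.03 to 128 μg/ml. A control strain was included, and its MICs had to fall within the recommended range. Susceptible, intermediate and resistant categories were assigned from the MICs using US FDA and EUCAST breakpoints.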

[3] = test system: Vibrio; experiment: Antimicrobial activity against tetracycline-nonsusceptible Vibrio sp. Isolate by broth microdilution method; assay type: functional; method in brief: as §1
[4] = test system: Aeromonas sobria; experiment: Antimicrobial activity against Aeromonas sobria assessed as percent tetracyclin-resistant isolate at 0.25 to >16 ug/ml by broth microdilution method; assay type: functional
Method in brief: (§3)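 Tetracycline MICs for clinical isolates were determined by broth microdilution over 0.03 to 128 μg/ml. The reported value is the rate of isolates not susceptible to tetracycline for each species or serogroup.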

[5] = test system: Aeromonas sobria; experiment: Antimicrobial activity against Aeromonas sobria by broth microdilution method; assay type: functional; method in brief: as §1
[6] = Antimicrobial activity against Salmonella serotype Choleraesuis assessed as percent tetracyclin-resistant isolate at 1 to >128 ug/ml by broth microdilution method; assay type: functional, Salmonella enterica subsp. enterica serovar Choleraesuis; method in brief: as §3
[7] = test system: Vibrio; experiment: Antimicrobial activity against tetracycline-susceptible Vibrio sp. Isolate by broth microdilution method; assay type: functional; method in brief: as §1
[8] = test system: Aeromonas caviae; experiment: Antimicrobial activity against Aeromonas caviae by broth microdilution method; assay type: functional; method in brief: as §1
[9] = test system: Aeromonas hydrophila; experiment: Antimicrobial activity against Aeromonas hydrophila assessed as percent tetracyclin-resistant isolate at 0.25 to >16 ug/ml by broth microdilution method; assay type: functional; method in brief: as §3
[10] = test system: Salmonella; experiment: Antimicrobial activity against tetracycline-nonsusceptible Salmonella sp. Isolate by broth microdilution method; assay type: functional; method in brief: as §1
[11] = test system: Salmonella; experiment: Antimicrobial activity against Salmonella serogroup O7 assessed as percent tetracyclin-resistant isolate at 1 to >128 ug/ml by broth microdilution method; assay type: functional; method in brief: as §3
[12] = test system: Aeromonas sp.; experiment: Antimicrobial activity against tetracycline-susceptible Aeromonas sp. isolate by broth microdilution method; assay type: functional; method in brief: as §1
[13] = test system: Salmonella; experiment: Antimicrobial activity against Salmonella serogroup O9 assessed as percent tetracyclin-resistant isolate at 1 to >128 ug/ml by broth microdilution method; assay type: functional; method in brief: as §3
[14] = test system: Aeromonas sp.; experiment: Antimicrobial activity against tetracycline-nonsusceptible Aeromonas sp. isolate by broth microdilution method; assay type: functional; method in brief: as §1
[15] = test system: Aeromonas hydrophila; experiment: Antimicrobial activity against Aeromonas hydrophila by broth microdilution method; assay type: functional; method in brief: as §1
[16] = test system: Salmonella; experiment: Antimicrobial activity against Salmonella serogroup O9 by broth microdilution method; assay type: functional; method in brief: as §1
[17] = test system: Aeromonas caviae; experiment: Antimicrobial activity against tigecycline-intermediate Aeromonas caviae isolate by broth microdilution method; assay type: functional; method in brief: as §1
[18] = test system: Salmonella; experiment: Antimicrobial activity against tetracycline-susceptible Salmonella sp. Isolate by broth microdilution method; assay type: functional; method in brief: as §1
[19] = test system: Vibrio cholerae; experiment: Antimicrobial activity against Vibrio cholerae non-O1 by broth microdilution method; assay type: functional; method in brief: as §2
[20] = test system: Salmonella typhimurium; experiment: Antimicrobial activity against Salmonella serotype Typhimurium by broth microdilution method; assay type: functional, Salmonella enterica subsp. enterica serovar Typhimurium; settings: Salmonella enterica; method in brief: as §1
[21] = test system: Vibrio cholerae; experiment: Antimicrobial activity against Vibrio cholerae non-O1 assessed as percent tetracyclin-resistant isolate at 0.12 to 16 ug/ml by broth microdilution method; assay type: functional
[22] = test system: Aeromonas caviae; experiment: Antimicrobial activity against Aeromonas caviae assessed as percent tetracyclin-resistant isolate at 0.25 to >16 ug/ml by broth microdilution method; assay type: functional; method in brief: as §3
[23] = test system: Salmonella typhimurium; experiment: Antimicrobial activity against Salmonella serotype Typhimurium assessed as percent tetracyclin-resistant isolate at 1 to >128 ug/ml by broth microdilution method; assay type: functional, Salmonella enterica subsp. enterica serovar Typhimurium; method in brief: as §3
[24] = test system: Salmonella; experiment: Antimicrobial activity against Salmonella serogroup O8 assessed as percent tetracyclin-resistant isolate at 1 to >128 ug/ml by broth microdilution method; assay type: functional; method in brief: as §3
[25] = test system: Salmonella; experiment: Antimicrobial activity against Salmonella serogroup O7 by broth microdilution method; assay type: functional; method in brief: as §1

With CN(C)[C@@H]1C(O)=C(C(N)=O)C(=O)[C@@]2(O)C(O)=C3C(=O)c4c(O)cccc4[C@@](C)(O)[C@H]3C[C@@H]12 [TETRACYCLINE] the MIC90 [1] was greater than 128 mg/L, the MIC90 [2] was greater than 128 mg/L and the MIC [3] was no less than 8 mg/L. It also gave an Activity [4] of 57%, an MIC90 [5] of 16 mg/L (≈ 36 µM) and an Activity [6] of 84%. For the same compound, the MIC [7] was no more than 4 mg/L, the MIC90 [8] was 16 mg/L (≈ 36 µM) and the Activity [9] was 36%. For the same compound, the MIC [10] was no less than 8 mg/L, the Activity [11] was 38% and the MIC [12] was no more than 4 mg/L. For the same compound, the Activity [13] was 16%, the MIC [14] was no less than 8 mg/L and the MIC90 [15] was 16 mg/L (≈ 36 µM). For the same compound, the MIC90 [16] was greater than 128 mg/L, the MIC [17] was greater than 128 mg/L and the MIC [18] was no more than 4 mg/L. It also gave an MIC90 [19] of 1 mg/L (≈ 2.25 µM), an MIC90 [20] greater than 128 mg/L and an Activity [21] of 8%. For the same compound, the Activity [22] was 37%, the Activity [23] was 65% and the Activity [24] was 71%. For the same compound, the MIC90 [25] was greater than 128 mg/L.
